Experimental data as given in ChEMBL document CHEMBL4002598, “Fusaric acid and analogues as Gram-negative bacterial quorum sensing inhibitors” (Eur J Med Chem, 2017).
Calls of active or inactive are those of the source. No cut-off for these calls is given here.

Experiments:
Escherichia coli [1] = assay: Growth inhibition of Escherichia coli at 3.13 ug/ml
How it was run: (§1)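 E. coli luxI-gfp reporter: overnight culture 16 h, 37 °C, 180 rpm, diluted to OD450 0.1 in BT minimal medium with 10% A10, 0.5% glucose, 0.5% Casamino Acids. 3-oxo-C6-HSL at 10 nM final. Growth read as OD450 every 15 min over 14 h at 34 °C alongside GFP. Triplicate, 2-fold dilutions from 100 μg/ml.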

[2] = biological target: T1, HTH-type quorum-sensing regulator RhlR (Pseudomonas aeruginosa (strain ATCC 15692 / PAO1 / 1C / PRS 101 / LMG12228)) (UniProt P54292); assay: Inhibition of RhlR-dependent quorum sensing activity in Pseudomonas aeruginosa harboring reporter plasmid rhlA-gfp assessed as reduction in GFP expression up to 100 ug/ml measured every 15 mins for 14 hrs by fluorescence assay
T1 sequence (whole entry): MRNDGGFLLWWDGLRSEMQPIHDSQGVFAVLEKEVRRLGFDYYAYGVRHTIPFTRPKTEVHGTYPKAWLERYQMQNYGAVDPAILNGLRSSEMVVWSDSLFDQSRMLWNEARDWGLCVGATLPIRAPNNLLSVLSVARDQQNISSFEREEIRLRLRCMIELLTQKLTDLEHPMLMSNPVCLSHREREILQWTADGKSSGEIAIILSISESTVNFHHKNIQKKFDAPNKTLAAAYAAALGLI
How it was run: (§2)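 P. aeruginosa lasB-gfp and rhlA-gfp reporters, grown 16 h at 37 °C with shaking, then diluted to OD450 0.1 in BT minimal medium (10% A10, 0.5% glucose, 0.5% Casamino Acids). No added signal molecule. Fluorescence at 485/535 nm and growth monitored every 15 min for 14 h at 34 °C. Concentrations up to 100 µg/ml.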

Escherichia coli [3] = assay: Inhibition of LuxR-dependent quorum sensing activity in Escherichia coli harboring reporter plasmid LuxI-GFP assessed as reduction in 3-oxo-C6-HSL-induced GFP expression at 3.1 ug/ml measured every 15 mins for 14 hrs by fluorescence assay
How it was run: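 E. coli luxI-gfp monitor: overnight culture 16 h, 37 °C, 180 rpm, diluted to OD450 0.1 in BT minimal medium with 10% A10, 0.5% glucose, 0.5% Casamino Acids. Signal 3-oxo-C6-HSL at 10 nM final. GFP read at ex 485/em 535 nm and OD450 every 15 min, 14 h, 34 °C. Triplicate, 2-fold dilutions from 100 μg/ml.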

Pseudomonas aeruginosa = assay: Inhibition of LasR-dependent quorum sensing activity in Pseudomonas aeruginosa harboring reporter plasmid lasB-GFP assessed as reduction in GFP expression up to 100 ug/ml measured every 15 mins for 14 hrs by fluorescence assay; how it was run: as §2
Saccharomyces cerevisiae = assay: Inhibition of yeast Pma1 at 100 uM preincubated for 30 mins by spectrophotometric method
How it was run: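 Pma1 purified from Saccharomyces cerevisiae plasma membrane, 0.5 µg per reaction. Enzyme preincubated 30 min at room temperature with 100 µM compound. Reaction buffer: 5 mM ATP, 10 mM MgSO4, 50 mM KNO3, 5 mM NaN3, 3.5 mM molybdate, 20 mM MES-KOH pH 5.9. Run 30 min, then stopped with acidic molybdate/ascorbate/SDS. Released phosphate read at 860 nm after arsenite-citrate treatment (Baginski method).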

Escherichia coli [4] = assay: Growth inhibition of Escherichia coli at 6.2 to 100 ug/ml; how it was run: as §1

Question: `CCCCc1ccc(C(=O)O)nc1` [FUSARIC ACID] was tested. Which “growth inhibition (GI)” value (Escherichia coli [1]) did it give?
Answer: Non-Toxic

Question: And the inhibition [2]?
Answer: inactive

Question: And the inhibition (Escherichia coli [3])?
Answer: Active

Question: What about the inhibition (Pseudomonas aeruginosa) of the same compound?
Answer: inactive

Question: What about the inhibition (Saccharomyces cerevisiae) of the same compound?
Answer: inactive

Question: What about the “growth inhibition (GI)” value (Escherichia coli [4]) of the same compound?
Answer: Toxic
